pIC50: −log10 of the molar value.
Legend:
P388 [1] = assay: In vivo inhibition of P388 in mice for optimal (highest nonacutely toxic) dose (OD); format: functional, Mus musculus
Outline: (§1)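 F1 (DBA/2J × C57BlJ) mice, 19-21 g, either sex, inoculated with 10^6 P388 leukemia cells on day 0. Drug given ip in 0.1 mL 30% aqueous ethanol on days 1, 5 and 9, as a solution or, at highest doses, as a sonicated suspension. Doses stepped down from a toxic level at 0.67-fold intervals. Groups of six mice; ILS relative to 20-30 controls. OD is the highest nonacutely toxic daily dose.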

L1210 = assay: In vitro test for 50% reduction of cell number (of control) after 70 hr incubation with cultures of murine L1210 leukemia cells; format: functional; conditions: Mus musculus, L1210, 70 h; read-out: ID50 (the source's name)
[2] = Binding affinity towards poly[d(A-T)] (fluorometric method); format: ADME
Outline: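 Log R for binding to poly[d(A-T)] measured fluorometrically, corrected for quenching.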

P388 [3] = assay: Tumor cell selectivity (ILSmax values) was evaluated in vivo for the percentage increase in life span of treated animals over that of P388 tumor bearing untreated control animals; h=ILS of >50% could not be obtained at any dose level; format: functional, organism-based; conditions: Mus musculus; outline: as §1
P388 [4] = assay: Dose of drug needed to provide a percentage increase in life span of tumor-bearing mice in vivo of […]% compared to untreated controls after inoculation of 10e6 P388 leukemia cells; h=ILS of >50% could not be obtained at any dose level; format: functional, organism-based; conditions: Mus musculus
[5] = Lipophilicity (Rm) (liquid chromatography); format: physicochemical
Outline: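 Rm is measured for drug cations at pH 2 by liquid-liquid chromatography on a cellulose support.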

P388 [6] = assay: Tumor cell selectivity (ILSmax values) was evaluated in vivo for the percentage increase in life span of treated animals over that of P388 tumor bearing untreated control animals; h=ILS of >20% could not be obtained at any dose level; format: functional, organism-based; conditions: Mus musculus; outline: as §1

| Compound | OD (P388 [1]) [mg/kg/day] | pIC50 (L1210) | Log K [2] | Activity (P388 [3]) | D50 (P388 [4]) | Rm [5] | Activity (P388 [6]) |
| --- | --- | --- | --- | --- | --- | --- | --- |
| CS(=O)(=O)Nc1ccc(Nc2c3ccccc3nc3cc(S(C)(=O)=O)ccc23)cc1 | 150 | < 5.66 | 5.3 | ILS not obtained | ILS not obtained | -0.2 |  |
| CS(=O)(=O)Nc1ccc(Nc2c3ccccc3nc3ccc(Cl)cc23)cc1 | 150 | 5.42 | 5.62 | ILS not obtained | ILS not obtained | 0.15 |  |
| COP(=O)(Nc1ccc(Nc2c3ccccc3nc3ccc(Cl)cc23)cc1)OC | 100 | 6.05 | 6.17 | ILS not obtained | ILS not obtained | 0.37 |  |
| COc1ccc2nc3ccccc3c(Nc3ccc(NS(C)(=O)=O)cc3)c2c1 | 150 | 5.60 | 6 |  | ILS not obtained | -0.04 | ILS not obtained |

— ChEMBL document CHEMBL1122747, “Potential antitumor agents. 42. Structure-activity relationships for acridine-substituted dimethyl phosphoramidate derivatives of 9-anilinoacridine” (J Med Chem, 1984)
